# Assay results published in ChEMBL document CHEMBL4699398, “The synthesis and biological evaluation of sanguinarine derivatives as anti-non-small cell lung cancer agents” (RSC Med Chem, 2020).
# Active and inactive are the calls of the source. No cut-off for these calls is given here.
# Key:
# [1] = system: NCI-H1975; assay: Induction of apoptosis in human H1975 cells assessed as early apoptotic cells at 0.3 uM after 48 hrs by Annexin V-FITC/7-AAD staining based flow cytometric method (reference value: 6.50 %); assay type: functional
# [2] = system: NCI-H1975; assay: Induction of cell cycle arrest in human H1975 cells assessed as accumulation in S phase at 3 uM incubated for 24 hrs by […] propidium iodide staining based flow cytometry (reference value: 14.13 %); assay type: functional
# [3] = system: A549; assay: Antiproliferative activity against human A549 cells assessed as inhibition of cell growth incubated for 72 hrs by CCK-8 assay; conditions: A549, 72 h
# [4] = system: A549; assay: Induction of cell cycle arrest in human A549 cells assessed as accumulation in G2/M phase at 1 uM incubated for 24 hrs by […] propidium iodide staining based flow cytometry (reference value: 22.46 %); assay type: functional
# [5] = system: NCI-H1975; assay: Induction of cell cycle arrest in human H1975 cells assessed as accumulation in G0/G1 phase at 3 uM incubated for 24 hrs by […] propidium iodide staining based flow cytometry (reference value: 62.86 %); assay type: functional
# [6] = system: A549; assay: Induction of cell cycle arrest in human A549 cells assessed as accumulation in S phase at 0.3 uM incubated for 24 hrs by […] propidium iodide staining based flow cytometry (reference value: 14.16 %); assay type: functional
# [7] = system: A549; assay: Induction of cell cycle arrest in human A549 cells assessed as accumulation in G2/M phase at 0.3 uM incubated for 24 hrs by […] propidium iodide staining based flow cytometry (reference value: 22.46 %); assay type: functional
# [8] = system: A549; assay: Induction of apoptosis in human A549 cells assessed as viable cells at 1 uM after 48 hrs by Annexin V-FITC/7-AAD staining based flow cytometric method (reference value: 93.10 %); assay type: functional; conditions: read-out: Activity
# [9] = system: NCI-H1975; assay: Induction of cell cycle arrest in human H1975 cells assessed as accumulation in G2/M phase at 1 uM incubated for 24 hrs by […] propidium iodide staining based flow cytometry (reference value: 21.00 %); assay type: functional
# [10] = system: A549; assay: Induction of cell cycle arrest in human A549 cells assessed as accumulation in G0/G1 phase at 1 uM incubated for 24 hrs by […] propidium iodide staining based flow cytometry (reference value: 63.11 %); assay type: functional
# [11] = system: NCI-H1975; assay: Induction of cell cycle arrest in human H1975 cells assessed as accumulation in S phase at 1 uM incubated for 24 hrs by […] propidium iodide staining based flow cytometry (reference value: 14.13 %); assay type: functional
# [12] = system: NCI-H1975; assay: Induction of apoptosis in human H1975 cells assessed as increase in phosphorylated Akt level at 0.1 to 3 uM incubated for 24 hrs by Western blot analysis; assay type: functional, cell-based; conditions: dose microM 0.1-3, time 24.0 hrs
# Procedure, shortened: (§1)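 After treatment, cells harvested and lysed in RIPA buffer; equal protein loaded on 12% SDS-PAGE and transferred to PVDF; blocked in 5% milk 2 h at room temperature; primary antibodies (AKT, p-AKT, cleaved caspase-3, cleaved caspase-9, PARP; GAPDH loading control) overnight at 4 °C; HRP secondaries 2 h at room temperature; chemiluminescent detection.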
# [13] = system: NCI-H1975; assay: Induction of apoptosis in human H1975 cells assessed as increase in cleaved caspase-9 level at 0.1 to 3 uM incubated for 24 hrs by Western blot analysis; assay type: functional, cell-based; conditions: dose microM 0.1-3, time 24.0 hrs; procedure, shortened: as §1
# [14] = system: A549; assay: Induction of apoptosis in human A549 cells assessed as increase in cleaved PARP level at 0.1 to 3 uM after 24 hrs by Western blot analysis; assay type: functional, cell-based; conditions: dose microM 0.1-3, time 24.0 hrs; procedure, shortened: as §1
# [15] = system: NCI-H1975; assay: Induction of apoptosis in human H1975 cells assessed as increase in Akt level at 0.1 to 3 uM incubated for 24 hrs by Western blot analysis; assay type: functional, cell-based; conditions: dose microM 0.1-3, time 24.0 hrs; procedure, shortened: as §1
# [16] = system: A549; assay: Induction of apoptosis in human A549 cells assessed as increase in Akt level at 0.1 to 3 uM incubated for 24 hrs by Western blot analysis; assay type: functional, cell-based; conditions: dose microM 0.1-3, time 24.0 hrs; procedure, shortened: as §1
# [17] = system: A549; assay: Induction of apoptosis in human A549 cells assessed as early apoptotic cells at 0.3 uM after 48 hrs by Annexin V-FITC/7-AAD staining based flow cytometric method (reference value: 3.26 %); assay type: functional
# [18] = system: A549; assay: Induction of apoptosis in human A549 cells assessed as increase in ROS production incubated for 20 mins by DCFH-DA staining based flow cytometry analysis; assay type: functional, cell-based; conditions: dose microM 0.3-3, time 20.0 min
# Procedure, shortened: (§2)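 At 20 min after compound treatment, cells washed in PBS and loaded with 10 μM DCFH-DA in phenol red-free DMEM for 30 min at 37 °C in the dark; washed three times with PBS; DCF fluorescence of ROS-positive cells measured by flow cytometry with excitation at 488 nm.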
# [19] = system: A549; assay: Induction of cell cycle arrest in human A549 cells assessed as accumulation in G0/G1 phase at 0.3 uM incubated for 24 hrs by […] propidium iodide staining based flow cytometry (reference value: 63.11 %); assay type: functional
# [20] = system: NCI-H1975; assay: Induction of apoptosis in human H1975 cells assessed as early apoptotic cells at 1 uM after 48 hrs by Annexin-V-FITC/7-AAD staining based flow cytometric method (reference value: 6.50 %); assay type: functional
# [21] = system: NCI-H1975; assay: Induction of apoptosis in human H1975 cells assessed as increase in cleaved PARP level at 0.1 to 3 uM after 24 hrs by Western blot analysis; assay type: functional, cell-based; conditions: dose microM 0.1-3, time 24.0 hrs; procedure, shortened: as §1
# [22] = system: A549; assay: Induction of apoptosis in human A549 cells assessed as viable cells at 0.3 uM after 48 hrs by Annexin V-FITC/7-AAD staining based flow cytometric method (reference value: 93.10 %); assay type: functional; conditions: read-out: Activity
# [23] = system: NCI-H1975; assay: Antiproliferative activity against human H1975 cells assessed as inhibition of cell growth incubated for 72 hrs by CCK-8 assay; conditions: NCI-H1975, 72 h
# [24] = system: NCI-H1975; assay: Induction of cell cycle arrest in human H1975 cells assessed as accumulation in G2/M phase at 3 uM incubated for 24 hrs by […] propidium iodide staining based flow cytometry (reference value: 21.00 %); assay type: functional
# [25] = system: A549; assay: Induction of cell cycle arrest in human A549 cells assessed as accumulation in G2/M phase at 3 uM incubated for 24 hrs by […] propidium iodide staining based flow cytometry (reference value: 22.46 %); assay type: functional
# [26] = system: A549; assay: Induction of apoptosis in human A549 cells assessed as increase in cleaved caspase-9 level at 0.1 to 3 uM incubated for 24 hrs by Western blot analysis; assay type: functional, cell-based; conditions: dose microM 0.1-3, time 24.0 hrs; procedure, shortened: as §1
# [27] = system: NCI-H1975; assay: Induction of apoptosis in human H1975 cells assessed as increase in cleaved caspase-3 level at 0.1 to 3 uM incubated for 24 hrs by Western blot analysis; assay type: functional, cell-based; conditions: dose microM 0.1-3, time 24.0 hrs; procedure, shortened: as §1
# [28] = system: NCI-H1975; assay: Induction of apoptosis in human H1975 cells assessed as increase in ROS production incubated for 20 mins by DCFH-DA staining based flow cytometry analysis; assay type: functional, cell-based; conditions: dose microM 0.3-3, time 20.0 min; procedure, shortened: as §2
# [29] = system: A549; assay: Induction of cell cycle arrest in human A549 cells assessed as accumulation in S phase at 3 uM incubated for 24 hrs by […] propidium iodide staining based flow cytometry (reference value: 14.16 %); assay type: functional
# [30] = system: A549; assay: Induction of apoptosis in human A549 cells assessed as early apoptotic cells at 3 uM after 48 hrs by Annexin V-FITC/7-AAD staining based flow cytometric method (reference value: 3.26 %); assay type: functional
compound,measurement,setting,value
CN1c2c(ccc3cc4c(cc23)OCO4)-c2ccc3c(c2C1N1CCOCC1)OCO3 (stereo not given),Activity,[1],10.94%
same,Activity,[2],8.75%
same,IC50,[3],1790 nM
same,Activity,[4],14.29%
same,Activity,[5],77.7%
same,Activity,[6],14.84%
same,Activity,[7],20.27%
same,viability at 1 µM,[8],78.3%
same,Activity,[9],19.67%
same,Activity,[10],70.03%
same,Activity,[11],12.43%
same,Activity,[12],Active
same,Activity,[13],Active
same,Activity,[14],Active
same,Activity,[15],Active
same,Activity,[16],Active
same,Activity,[17],4.92%
same,Activity,[18],Dose-dependent effect
same,Activity,[19],64.85%
same,Activity,[20],10.59%
same,Activity,[21],Active
same,viability at 0.3 µM,[22],79.4%
same,IC50,[23],1160 nM
same,Activity,[24],13.21%
same,Activity,[25],13.56%
same,Activity,[26],Active
same,Activity,[27],Active
same,Activity,[28],Dose-dependent effect
same,Activity,[29],15.07%
same,Activity,[30],3.91%
